Substitutions are numbered along the chain they refer to.
Columns and labels:
Assay type in all cases: cell-based
rP2X7-Q143A = molecular target: T1, rP2X7-Q143A (Rattus norvegicus, UniProt Q64663, Q143A); assay: TEVC dose response; settings: read-out: EC50 (apparent affinity), mean ± SD, triplicate
T1 sequence (Q64663 1-595 Q143A): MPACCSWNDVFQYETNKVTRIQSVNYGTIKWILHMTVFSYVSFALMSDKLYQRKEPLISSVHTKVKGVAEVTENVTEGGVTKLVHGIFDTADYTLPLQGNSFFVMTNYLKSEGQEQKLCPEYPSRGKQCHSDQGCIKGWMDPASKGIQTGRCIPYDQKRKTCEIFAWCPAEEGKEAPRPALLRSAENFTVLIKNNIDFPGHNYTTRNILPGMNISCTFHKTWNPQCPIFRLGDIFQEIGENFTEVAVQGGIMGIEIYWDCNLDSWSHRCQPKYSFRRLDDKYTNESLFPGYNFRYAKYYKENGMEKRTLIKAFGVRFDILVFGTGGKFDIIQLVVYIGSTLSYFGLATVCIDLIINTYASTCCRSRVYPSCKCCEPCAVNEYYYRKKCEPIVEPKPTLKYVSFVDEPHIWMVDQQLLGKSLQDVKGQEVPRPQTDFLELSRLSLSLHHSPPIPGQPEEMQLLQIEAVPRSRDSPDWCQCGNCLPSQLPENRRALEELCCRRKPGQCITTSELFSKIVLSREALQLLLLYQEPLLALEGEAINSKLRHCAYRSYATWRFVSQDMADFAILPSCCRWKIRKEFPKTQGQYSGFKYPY
Outline: (§1)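 TEVC was run on Xenopus oocytes ~20 h after injection of wild-type or mutant rP2X7 mRNA, in pH 7.4 HEPES buffer with 0.1 mM flufenamic acid. Receptors were facilitated at 100 µM before recording. Dilution series: ATP 1.5 mM–2 µM (7 points), BzATP 300–0.14 µM (8 points). Responses were normalized to the largest concentration, fitted by nonlinear regression for EC50, and averaged across triplicates (mean ± SD).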

rP2X7-I214G = molecular target: T2, rP2X7-I214G (Rattus norvegicus, UniProt Q64663, I214G); assay: TEVC dose response; settings: read-out: EC50 (apparent affinity), mean ± SD, triplicate
T2 sequence (Q64663 1-595 I214G): T1 sequence (Q64663 1-595 Q143A) with A143Q, I214G
Outline: as §1

rP2X7 K127A = molecular target: T3, rP2X7 K127A (Rattus norvegicus, UniProt Q64663, K127A); assay: TEVC deactivation time; settings: after 100 μM ATP or 10 μM BzATP
T3 sequence (Q64663 1-595 K127A): T1 sequence (Q64663 1-595 Q143A) with K127A, A143Q
Outline: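 Xenopus oocytes injected with 50 nL of 10 ng/µL mutant rP2X7 mRNA, expressed ~20 h, clamped in pH 7.4 HEPES buffer with 0.1 mM flufenamic acid and EDTA. Currents were evoked by 100 µM ATP or 10 µM BzATP. τ is the time for current to return to 63% of baseline after agonist removal, from a one- or two-phase decay fit. Done in triplicate over first to third applications per oocyte; mean ± SD.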

| Compound | EC50 (rP2X7-Q143A) | EC50 (rP2X7-I214G) | deactivation lifetime τ (rP2X7 K127A) |
| --- | --- | --- | --- |
| Nc1ncnc2c1ncn2[C@@H]1O[C@H](COP(=O)(O)OP(=O)(O)OP(=O)(O)O)[C@@H](O)[C@H]1O [ATP] | 113 ± 30 µM | 171 ± 14 µM | 2.3 ± 0.7 s |
| BzATP | 8.5 ± 3.2 µM | 8 ± 1 µM | 21 ± 6.2 s |
